Measured values collected from several papers.
Protocols differ between the studies behind these lines.
Target: Casein kinase II subunit alpha' (CSNK2A2, Homo sapiens, UniProt P19784)

CC1=C(C#N)[C@@H](c2ccc3[nH]nc(C)c3c2)C(C#N)=C(c2ccc(Cl)cc2)N1 — remaining binding (cell-free assay; competition with immobilised ligand; 1 µM): 100%
FC(F)(F)Oc1cccc(-c2cnc3ccc(-c4ccncc4)nn23)c1 — remaining binding (cell-free assay; competition with immobilised ligand; 5 µM): 23%
Nc1ncc2c(n1)-c1c([nH]c3ccc(C#CC4CC4)cc13)CCCC2 — remaining binding (binding; competition with immobilised ligand; 1 µM): 82%
F[C@@H]1CCN(c2nccc(-c3cnn4ncccc34)n2)C1 — remaining binding (binding; 1 µM): 100%
CN(C)C(=O)Cn1cc(-c2nc(C3(c4ccc(-c5cnc(N)nc5)cc4)CC3)no2)cn1 — remaining binding (cell-free assay; competition with immobilised ligand; 1 µM): 100%
CN(c1nccc(-c2cnn3ncccc23)n1)C1CC1 — remaining binding (binding; 1 µM): 100%
COc1cnc(Nc2cccc(S(N)(=O)=O)c2)nc1N1CCN(c2ccccc2)CC1 — remaining binding (binding; competition with immobilised ligand; 1 µM): 90%
CN(C)c1nccc(-c2cnc3ncccn23)n1 — remaining binding (binding; 1 µM): 24%
CN([C@@H]1CCc2c(CC(=O)O)c3cc(S(C)(=O)=O)ccc3n2C1)S(=O)(=O)c1ccc(F)cc1 — remaining binding (cell-free assay; competition with immobilised ligand; 1 µM): 100%
C=CC(=O)N1CCC(C(=O)NCC(=O)N2CCN(c3nc(-c4cnc(N)nc4C(F)F)nc(N4CCOCC4)n3)CC2)CC1 — remaining binding (binding; competition with immobilised ligand; 1 µM): 100%
CCOCCn1cc(C(=O)Nc2ccc(-n3nc(-c4cccnc4)cc3C(F)(F)F)cn2)ccc1=O — remaining binding (cell-free assay; competition with immobilised ligand; 1 µM): 100%
CN(C)c1nccc(-c2cnn3ncccc23)n1 — remaining binding (binding; 1 µM): 39%
O=C(c1ccc(Nc2ncc(Cl)c(-c3ccc(Cl)s3)n2)cc1)N1CCC(N2CCCC2)CC1 — remaining binding (binding; competition with immobilised ligand; 1 µM): 0.15%
Cc1c(NC(=O)c2cc(C(N)=O)nc3cc(F)ccc23)c(C(F)(F)F)nn1Cc1ccc(C#N)cc1 — remaining binding (cell-free assay; competition with immobilised ligand; 1 µM): 100%
Cc1cnc(Nc2ccc(C(=O)N3CCC(N4CCCC4)CC3)cc2)nc1-c1cc2ccccc2s1 — remaining binding (binding; competition with immobilised ligand; 1 µM): 0%
C[C@@H]1CCN(c2nccc(-c3cnn4ncccc34)n2)C1 — remaining binding (binding; 1 µM): 60%
O=C(NS(=O)(=O)c1ccc(NCC2CCOCC2)c([N+](=O)[O-])c1)c1ccc(N2CCN(Cc3ccc(C(F)(F)F)cc3-c3ccc(Cl)cc3)CC2)cc1Oc1cnc2[nH]ccc2c1 — remaining binding (cell-free assay; competition with immobilised ligand; 1 µM): 100%
N[C@H]1CCN(c2nccc(-c3cnn4ncccc34)n2)C1 — remaining binding (binding; 1 µM): 88%
CO[C@@H](C)c1c(Nc2ccc([C@@H](N(C)C(=O)C3CCS(=O)(=O)CC3)C(F)(F)F)cc2)cnc2cc(Cl)nn12 — remaining binding (cell-free assay; competition with immobilised ligand; 1 µM): 100%
COc1ccnn2ncc(-c3ccnc(N(C)C)n3)c12 — remaining binding (binding; 1 µM): 61%
O=C(NCCCN1CCOCC1)c1ccc(Nc2ncc(Cl)c(-c3ccc(Cl)s3)n2)cc1 — remaining binding (binding; competition with immobilised ligand; 1 µM): 0.2%
O=C(Nc1c[nH]nc1C(=O)NC1CCNCC1)c1cc(F)cc(F)c1 — remaining binding (binding; competition with immobilised ligand; 1 µM): 100%
